According to ChEMBL document CHEMBL4184168, “Anticancer activities of emetine prodrugs that are proteolytically activated by the prostate specific antigen (PSA) and evaluation of in vivo toxicity of emetine derivatives” (Bioorg Med Chem, 2017):
Activity calls are given as the source filed them. No cut-off for these calls is given here. *1 amine or outer side, *2 acyl side, *3 side chain or, on linkers, in order; H or OH if unused. Where a SMILES comes first, the peptide text is derived from it. [ ]: non-standard residue; d: D form. The star is where a group is joined. Emetine(N2') = CC[C@H]1CN2CCc3cc(OC)c(OC)cc3[C@@H]2C[C@@H]1C[C@@H]1c2cc(OC)c(OC)cc2CCN1*; PABC = O=C(OCc1ccc(N[*:1])cc1)[*:2]

Experiments:
Mus musculus [1] = assay: Toxicity in Balb/C mouse assessed as change in behavior at >100 mg/kg, iv; assay type: organism-based; conditions: in vivo
How it was run: (§1)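 Male Balb/c mice, eight weeks old, about 25 g. Single IV bolus of 200 μL, doses ranging from 8 to 100 mg/kg, in 1% DMSO/saline or 10% cremophor/saline; vehicle-only controls. Each dose tested in triplicate. Mice watched for convulsions, death and behaviour after injection to set the maximum tolerated dose.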

[2] = Toxicity in iv dosed Balb/C mouse; assay type: organism-based; conditions: in vivo; how it was run: as §1
Mus musculus [3] = assay: Toxicity in Balb/C mouse assessed as mortality at >100 mg/kg, iv; assay type: organism-based; conditions: in vivo; how it was run: as §1
LNCaP [4] = assay: Antiproliferative activity against human LNCAP cells expressing PSA at 10000 nM after 3 days by MTT assay; assay type: functional, cell-based
How it was run: (§2)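 LNCaP seeded at 5 × 10^3 cells/well; PC3, CWR22Rv1 and MDA-MB-231 at 2.5 × 10^3. The first three were grown in RPMI and MDA-MB-231 in DMEM, each with 10% FBS. After 24 h attachment, cells got final 10, 50, 100, 1000 or 10,000 nM (0.1% DMSO) in eight replicates. Viable cells by MTT on day 0, 3 and 5, A570 corrected at 650 nm. Experiments run at least twice.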

PC-3 [5] = assay: Antiproliferative activity against human PC3 cells at 10000 nM after 3 days by MTT assay; assay type: functional, cell-based; how it was run: as §2
[6] = biological target: T1, Prostate-specific antigen (Homo sapiens, UniProt P07288); assay: Prodrug activation in human plasma assessed as human PSA mediated emetine formation at 200 uM after 48 hrs by HPLC-MS analysis
T1 sequence (P07288 whole entry): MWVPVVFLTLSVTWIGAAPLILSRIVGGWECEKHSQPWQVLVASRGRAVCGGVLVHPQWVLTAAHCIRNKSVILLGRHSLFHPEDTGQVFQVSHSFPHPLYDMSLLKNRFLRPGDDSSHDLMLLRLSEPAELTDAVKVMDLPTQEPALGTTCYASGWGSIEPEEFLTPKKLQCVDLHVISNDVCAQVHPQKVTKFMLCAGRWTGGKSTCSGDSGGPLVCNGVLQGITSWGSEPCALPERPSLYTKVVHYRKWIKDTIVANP

[7] = Prodrug activation assessed as emetine formation at […] in presence of 10% FBS after 5 days by HPLC-MS analysis; conditions: cattle, 120 h
How it was run: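 No enzyme added. 10 mM DMSO stock diluted to 200 μM final (2% DMSO) in PBS, 10% FBS in PBS, or conditioned RPMI (supernatant of LNCaP culture grown to about 95% confluency). Shaken at 37 °C, quenched with cold acetonitrile, centrifuged, supernatant analysed by reversed-phase C18 HPLC (215/285 nm) and ESI-MS.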

[8] = biological target: T1, Prostate-specific antigen; assay: (§3) Prodrug activation in human plasma assessed as human PSA mediated 4-((S)-2-((S)-2-Amino-3-hydroxypropanamido)-4-methylpentanamido)benzyl(R)-1-(((2R,3R,11bS)-3-ethyl-9,10-dimethoxy-1,3,4,6,7,11b-hexahydro-2H-pyrido[2,1-a]isoquinolin-2-yl)methyl)-6,7-dimethoxy-3,4-dihydroisoquinoline-2(1H)-carboxylate formation at 200 uM after 48 hrs by HPLC-MS analysis
[9] = biological target: T1, Prostate-specific antigen; assay: as §3, with “activation” for “activation in human plasma”, “formation” for “formation at 200 uM after 48 hrs”; conditions: TDE = time-dependent effect
How it was run: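 10 mM DMSO stock diluted to 200 μM final in PSA buffer (50 mM Tris·HCl, 100 mM NaCl, pH 7.4) with purified PSA at 20 μg/mL final and 2% DMSO. Shaken at 37 °C. Aliquots taken at time points, quenched with cold acetonitrile, held on ice, centrifuged, then analysed by reversed-phase C18 HPLC (215/285 nm) and mass spectrometry.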

LNCaP [10] = assay: Antiproliferative activity against human LNCAP cells expressing PSA after 3 days by MTT assay; assay type: functional, cell-based; how it was run: as §2
PC-3 [11] = assay: Antiproliferative activity against human PC3 cells after 3 days by MTT assay; assay type: functional, cell-based; how it was run: as §2
CWR22R = assay: Antiproliferative activity against human CWR22Rv1 cells expressing PSA after 3 days by MTT assay; assay type: functional, cell-based; how it was run: as §2
Mus musculus [12] = assay: Toxicity in Balb/C mouse assessed as convulsion at >25 mg/kg, iv after 1 min; assay type: organism-based; conditions: in vivo; how it was run: as §1
Mus musculus [13] = assay: Toxicity in Balb/C mouse at >100 mg/kg, iv; assay type: organism-based; conditions: in vivo; how it was run: as §1
Mus musculus [14] = assay: Toxicity in Balb/C mouse at 32 mg/kg, iv; assay type: organism-based; conditions: in vivo

Question: For CC[C@H]1CN2CCc3cc(OC)c(OC)cc3[C@@H]2C[C@@H]1C[C@@H]1c2cc(OC)c(OC)cc2CCN1C(=O)/C=C(/C)C(=O)O, which Activity (Mus musculus [1]) is on record?
Answer: The Activity was “Non-Toxic”.

Question: And the MTD [2]?
Answer: Its MTD is greater than 100 mg/kg.

Question: What about the Activity (Mus musculus [3]) of the same molecule?
Answer: Its Activity is “Non-Toxic”.

Question: Which results are given for CC[C@@H]1C[C@@H](C[C@@H]2c3cc(OC)c(OC)cc3CCN2C(=O)OCc2ccc(NC(=O)[C@H](CC(C)C)NC(=O)[C@H](CO)NC(C)=O)cc2)[C@H]2c3cc(OC)c(OC)cc3CCN2C1?
Answer: Activity (LNCaP [4]): Active; Activity (PC-3 [5]): Active

Question: Which Drug metabolism [6] does the source give for CC[C@H]1CN2CCc3cc(OC)c(OC)cc3[C@@H]2C[C@@H]1C[C@@H]1c2cc(OC)c(OC)cc2CCN1C(=O)OCc1ccc(NC(=O)[C@H](CC(C)C)NC(=O)[C@H](CO)NC(=O)[C@H](CCC(N)=O)NC(=O)[C@H](CC(C)C)NC(=O)[C@H](CCCCN)NC(=O)[C@H](CO)NC(=O)[C@H](CO)NC(=O)[C@H](Cc2cnc[nH]2)NC(C)=O)cc1 (Ac-HSSKLQSL[PABC]-{Emetine(N2')}) here?
Answer: Its Drug metabolism is “Metabolite_Notdetected”.

Question: What about the MTD [2] of the same molecule?
Answer: The MTD was 25 mg/kg.

Question: And the Drug metabolism [7]?
Answer: Its Drug metabolism is “Metabolite_Notdetected”.

Question: What about the Drug metabolism [8] of the same molecule?
Answer: Its Drug metabolism is “Metabolite_Notdetected”.

Question: And the Drug metabolism [9]?
Answer: The Drug metabolism was “Tde”.

Question: And the Activity (LNCaP [10])?
Answer: The Activity was “Dose-dependent effect”.

Question: What about the IC50 (LNCaP [10]; 72 h) of the same molecule?
Answer: The IC50 was 59 nM.

Question: And the Activity (PC-3 [11])?
Answer: Its Activity is “Dose-dependent effect”.

Question: And the IC50 (PC-3 [11]; PC-3, 72 h)?
Answer: The IC50 was 538 nM.

Question: And the Activity (CWR22R)?
Answer: Its Activity is “Dose-dependent effect”.

Question: What about the IC50 (CWR22R; 22Rv1, 72 h) of the same molecule?
Answer: The IC50 was 75.8 nM.

Question: What about the Activity (Mus musculus [12]) of the same molecule?
Answer: The Activity was “Toxic”.

Question: With CC[C@H]1CN2CCc3cc(OC)c(OC)cc3[C@@H]2C[C@@H]1C[C@@H]1c2cc(OC)c(OC)cc2CCN1C(=O)/C=C(/CC(=O)O)C(=O)O as the molecule, how does the Activity (Mus musculus [1]) read?
Answer: Its Activity is “Non-Toxic”.

Question: And the MTD [2]?
Answer: The MTD was greater than 100 mg/kg.

Question: What about the Activity (Mus musculus [3]) of the same molecule?
Answer: The Activity was “Non-Toxic”.

Question: Which Activity (Mus musculus [1]) does the source give for CC[C@H]1CN2CCc3cc(OC)c(OC)cc3[C@@H]2C[C@@H]1C[C@@H]1c2cc(OC)c(OC)cc2CCN1C(=O)CCC(=O)O here?
Answer: The Activity was “Non-Toxic”.

Question: What about the MTD [2] of the same molecule?
Answer: Its MTD is greater than 100 mg/kg.

Question: What about the Activity (Mus musculus [3]) of the same molecule?
Answer: Its Activity is “Non-Toxic”.

Question: With CC[C@H]1CN2CCc3cc(OC)c(OC)cc3[C@@H]2C[C@@H]1C[C@@H]1c2cc(OC)c(OC)cc2CCN1C(=O)OCc1ccc([N+](=O)[O-])cc1 as the molecule, how does the Activity (Mus musculus [1]) read?
Answer: Its Activity is “Non-Toxic”.

Question: What about the MTD [2] of the same molecule?
Answer: The MTD was greater than 64 mg/kg.

Question: And the Activity (Mus musculus [3])?
Answer: The Activity was “Non-Toxic”.

Question: What about the Activity (Mus musculus [13]) of the same molecule?
Answer: Its Activity is “Non-Toxic”.

Question: For CC[C@H]1CN2CCc3cc(OC)c(OC)cc3[C@@H]2C[C@@H]1C[C@@H]1c2cc(OC)c(OC)cc2CCN1C(=S)Nc1ccccc1, which Activity (Mus musculus [1]) is on record?
Answer: Its Activity is “Non-Toxic”.

Question: What about the MTD [2] of the same molecule?
Answer: The MTD was greater than 100 mg/kg.

Question: What about the Activity (Mus musculus [3]) of the same molecule?
Answer: Its Activity is “Non-Toxic”.

Question: And the Activity (Mus musculus [13])?
Answer: The Activity was “Non-Toxic”.

Question: For CC[C@H]1CN2CCc3cc(OC)c(OC)cc3[C@@H]2C[C@@H]1C[C@@H]1c2cc(OC)c(OC)cc2CCN1C(=O)/C(C)=C(/C)C(=O)O, which Activity (Mus musculus [14]) is on record?
Answer: Its Activity is “Toxic”.
